# From ChEMBL document CHEMBL2203063, “Azo-reductase activated budesodine prodrugs for colon targeting” (Bioorg Med Chem Lett, 2012)
# How the values were obtained:
# [1] = Prodrug conversion assessed as Clostridium perfringes azoreductase-mediated reduction after 6 hrs at pH 7.4; format: ADME; conditions: clostridium perfringens, pH 7.4, 6 h
# Summary of the method: (§1)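 Prodrugs incubated anaerobically with a suspension of azoreductase-producing Clostridium perfringens at 37 °C, pH 7.4, sampled over 24 h. Progress curves tracked loss of prodrug and appearance of budesonide and linker byproducts (the dihydroquinolone or 3,3-dimethyl-1,3-dihydro-indol-2-one). Assay conditions follow the group's earlier method.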
# [2] = Chemical stability in simulated doudenal juice up to 24 hrs; format: physicochemical
# Summary of the method: (§2)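 Prodrug incubated in simulated duodenal or gastric juice at 37 °C and followed for up to 24 h to see whether it stays intact.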
# [3] = Prodrug conversion assessed as Clostridium perfringes azoreductase-mediated budesonide formation at pH 7.4; format: ADME; conditions: clostridium perfringens; summary of the method: as §1
# [4] = Chemical stability in simulated gastric juice up to 24 hrs; format: physicochemical; conditions: simulated gi fluid; summary of the method: as §2
# [5] = Drug metabolism assessed as Clostridium perfringes azoreductase-mediated cyclization to dihydroquinolone at pH 7.4; format: ADME; conditions: clostridium perfringens; summary of the method: as §1
# [6] = Prodrug conversion in buffer assessed as half life of cyclization at pH 3.44; format: physicochemical
# [7] = Prodrug conversion in buffer assessed as half life of cyclization at pH 5; format: physicochemical
# [8] = Prodrug conversion in buffer assessed as half life of cyclization at pH 5.5; format: physicochemical
# [9] = Prodrug conversion in buffer assessed as half life of cyclization at pH 7 to 7.5; format: physicochemical
# [10] = Prodrug conversion in buffer assessed as half life of cyclization at pH 2.5; format: physicochemical
# [11] = Drug metabolism assessed as Clostridium perfringes azoreductase-mediated hydrazine formation at pH 7.4 by HPLC analysis; format: ADME; conditions: clostridium perfringens
# [12] = Drug metabolism assessed as Clostridium perfringes azoreductase-mediated hydrazine reoxidation to parent azo compound formation at pH 7.4 by HPLC analysis; format: ADME; conditions: clostridium perfringens
# [13] = Drug metabolism assessed as Clostridium perfringes azoreductase-mediated hydrolysis at pH 7.4; format: ADME; conditions: clostridium perfringens
SMILES,Drug metabolism [1],Stability [2],Drug metabolism [3],Stability [4],Drug metabolism [5],t1/2 [6] [min],t1/2 [7] [min],t1/2 [8] [min],t1/2 [9] [min],t1/2 [10] [min],Drug metabolism [11],Drug metabolism [12],Drug metabolism [13]
CCCC1O[C@@H]2C[C@H]3[C@@H]4CCC5=CC(=O)C=C[C@]5(C)[C@H]4[C@@H](O)C[C@]3(C)[C@]2(C(=O)COC(=O)C(C)(C)c2ccccc2/N=N/c2ccc(O)c(C(=O)O)c2)O1 (mixture of isomers),Active,Stable,Active,Stable,Active,,,,,,,,
CCCC1O[C@@H]2C[C@H]3[C@@H]4CCC5=CC(=O)C=C[C@]5(C)[C@H]4[C@@H](O)C[C@]3(C)[C@]2(C(=O)COC(=O)CCc2ccccc2N)O1 (mixture of isomers),,,,,,29.3,52.7,73.2,201,25.9,,,
CCCC1O[C@@H]2C[C@H]3[C@@H]4CCC5=CC(=O)C=C[C@]5(C)[C@H]4[C@@H](O)C[C@]3(C)[C@]2(C(=O)COC(=O)CCc2ccccc2/N=N/c2ccc(C(=O)O)cc2)O1 (mixture of isomers),Not Active,Stable,Not Active,Stable,,,,,,,Active,Active,
CCCC1O[C@@H]2C[C@H]3[C@@H]4CCC5=CC(=O)C=C[C@]5(C)[C@H]4[C@@H](O)C[C@]3(C)[C@]2(C(=O)COC(=O)CCc2ccccc2/N=N/c2ccc(O)c(C(=O)O)c2)O1 (mixture of isomers),Active,Stable,Active,Stable,,,,,,,,,Not Active
